pEC50, pIC50: −log10 of the molar value.
Tests used:
[1] = target: T1, Human immunodeficiency virus type 1 integrase (Human immunodeficiency virus 1, UniProt Q7ZJM1); assay: Inhibition of HIV-1 integrase enzyme at 3`- processing stage of DNA integration
[2] = target: T1, Human immunodeficiency virus type 1 integrase; assay: Inhibitory concentration as 50% inhibition of HIV-1 integrase enzyme at strand transfer stage of DNA integration.
CCRF-CEM [3] = assay: Tested for HIV-1 replication in CEM cells.; type: functional, cell-based; conditions: Homo sapiens
Procedure, shortened: (§1)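 CEM T4 lymphocytes, exponentially growing, 5000 cells/well, infected with thawed HIV-1 stock at m.o.i. ~0.1. Compounds dissolved in DMSO, diluted 1:100 in medium, final 1:200. Uninfected drug-treated cells served as toxicity control. Incubation 6 days at 37 °C, 5% CO2. Viability read by XTT formazan absorbance, with microscopic confirmation of protection.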

CCRF-CEM [4] = assay: Effective concentration was evaluated on HIV-1 infected CEM cells. (NR-not reached due to cytotoxicity.); type: functional, cell-based; procedure, shortened: as §1
[5] = target: T1, Human immunodeficiency virus type 1 integrase; assay: Inhibitory concentration was evaluated as 50% inhibition of HIV-1 integrase enzyme at 3`- processing stage of DNA integration in experiment II
[6] = target: T1, Human immunodeficiency virus type 1 integrase; assay: Inhibitory concentration was evaluated as 50% inhibition of HIV-1 integrase enzyme at strand transfer stage of DNA integration in experiment II
Procedure, shortened: (§2)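 Purified recombinant HIV-1 integrase (200 nM final) preincubated with inhibitor for 30 min at 30 °C in MOPS/HEPES pH 7.2–7.5 buffer containing 7.5 mM MnCl2 and 10% DMSO. 20 nM 5'-32P-labeled 21-mer duplex oligonucleotide (AE117/AE118) added, then 1 h more. Strand transfer products resolved on denaturing 20% polyacrylamide/urea gels and quantified by phosphorimaging. % inhibition plotted against drug concentration to read IC50.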

[7] = target: T1, Human immunodeficiency virus type 1 integrase; assay: Inhibitory concentration was evaluated as 50% inhibition of HIV-1 integrase enzyme at 3`- processing stage of DNA integration in experiment I
[8] = target: T1, Human immunodeficiency virus type 1 integrase; assay: Inhibitory concentration was evaluated as 50% inhibition of HIV-1 integrase enzyme at strand transfer stage of DNA integration in experiment I; procedure, shortened: as §2
CCRF-CEM [9] = assay: Effective concentration was evaluated on HIV-1 infected CEM cells.; type: functional, cell-based; conditions: Homo sapiens; procedure, shortened: as §1
CCRF-CEM [10] = assay: Effective concentration was evaluated on HIV-1 infected CEM cells.(NR-not reached due to cytotoxicity.); type: functional, cell-based, Homo sapiens; procedure, shortened: as §1
CCRF-CEM [11] = assay: Effective concentration was evaluated on HIV-1 infected CEM cells; type: functional, cell-based; conditions: Homo sapiens; procedure, shortened: as §1

T1 sequence (Q7ZJM1 whole entry): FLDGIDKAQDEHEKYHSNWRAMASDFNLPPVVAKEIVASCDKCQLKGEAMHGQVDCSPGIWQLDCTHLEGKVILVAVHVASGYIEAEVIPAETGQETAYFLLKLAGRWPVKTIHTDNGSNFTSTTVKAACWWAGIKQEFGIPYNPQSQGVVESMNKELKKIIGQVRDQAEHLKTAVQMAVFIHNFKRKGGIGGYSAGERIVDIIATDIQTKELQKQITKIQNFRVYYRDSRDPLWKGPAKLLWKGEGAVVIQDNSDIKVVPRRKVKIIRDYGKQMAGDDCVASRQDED

| SMILES | pIC50 [1] | pIC50 [2] | pIC50 (CCRF-CEM [3]) | EC50 (CCRF-CEM [4]) | other results |
| --- | --- | --- | --- | --- | --- |
| CC1=NN(C(=O)c2ccc(Cl)cc2)C(=O)/C1=C/c1ccccc1O | < 3.53 | < 3.53 | < 4.68 | – | pEC50 (CCRF-CEM [9]): < 4.68 |
| CC1=NN(C(=O)c2ccc(Cl)cc2)C(=O)/C1=C/c1ccc(Cl)cc1 | < 3.55 | < 3.55 | < 5.00 | – | pEC50 (CCRF-CEM [9]): < 5.00 |
| O=C(O)c1ccccc1C(=O)NNC(=O)c1ccccc1C(=O)O | < 4.00 | < 4.00 | – | – | – |
| O=C(NNC(=O)c1ccc(Cl)cc1Cl)c1ccc2ccccc2c1 | < 4.00 | < 4.00 | – | – | – |
| O=C(NNC(=O)c1ccccc1Br)c1ccccc1Br | < 4.00 | < 4.00 | – | – | – |
| CC1=NN(C(=O)c2ccccc2O)C(=O)/C1=C/c1ccccc1O | – | 5.55 | 7.21 | Not reached | – |
| O=C(NNC(=O)c1ccc(Cl)c(Cl)c1)c1ccc(Cl)c(Cl)c1 | < 4.00 | < 4.00 | – | – | – |
| O=C(NNC(=O)c1cccc2ccccc12)c1ccccc1F | < 4.00 | < 4.00 | – | – | – |
| O=C(NNC(=O)c1ccccc1F)c1ccc2ccccc2c1 | < 4.00 | < 4.00 | – | – | – |
| CC1=NN(C(=O)c2ccc(Cl)cc2)C(=O)/C1=C/c1ccc(O)cc1 | < 3.53 | < 3.53 | < 4.82 | – | pEC50 (CCRF-CEM [9]): < 4.82 |
| O=C(NNC(=O)c1cccc2ccccc12)c1ccccc1Br | < 4.00 | < 4.00 | – | – | – |
| CC1=NN(C(=O)c2ccc(Cl)cc2)C(=O)/C1=C/c1cccc(O)c1 | < 3.53 | < 3.53 | < 5.10 | – | pEC50 (CCRF-CEM [9]): < 5.10 |
| CC1=NN(C(=O)c2ccc(Cl)cc2)C(=O)/C1=C/c1cccc([N+](=O)[O-])c1 | < 3.57 | < 3.57 | < 4.70 | – | pEC50 (CCRF-CEM [11]): < 4.70 |
| COc1ccc(/C=C2/C(=O)N(C(=O)c3ccccc3O)N=C2C)cc1OC | – | – | 6.82 | Not reached | – |
| O=C(NNC(=O)c1cccc2ccccc12)c1ccc(Cl)c(Cl)c1 | < 4.00 | < 4.00 | – | – | – |
| O=C(NNC(=O)c1ccc(Cl)c(Cl)c1)c1ccccc1 | < 4.00 | < 4.00 | – | – | – |
| O=C(NNC(=O)c1ccc(Br)cc1)c1ccc(Br)cc1 | < 4.00 | < 4.00 | – | – | – |
| O=C(NNC(=O)c1ccccc1F)c1ccccc1F | < 4.00 | < 4.00 | – | – | – |
| O=C(NNC(=O)c1ccc2ccccc2c1)c1ccc(Cl)c(Cl)c1 | < 4.00 | < 4.00 | – | – | – |
| Nc1ccccc1C(=O)NNC(=O)c1ccccc1N | < 4.00 | < 4.00 | < 3.70 | – | pEC50 (CCRF-CEM [11]): < 3.70 |

Further lines, with some results ahead:

| pIC50 [1] | pIC50 [2] | pIC50 (CCRF-CEM [3]) | SMILES | EC50 (CCRF-CEM [4]) | other results |
| --- | --- | --- | --- | --- | --- |
| 5.85 | 5.59 | 7.01 | CC1=NN(C(=O)c2ccccc2O)C(=O)/C1=C/c1cccc([N+](=O)[O-])c1 | Not reached | – |
| 5.70 | 5.70 | 6.62 | COc1cc(/C=C2/C(=O)N(C(=O)c3ccccc3O)N=C2C)cc(OC)c1OC | Not reached | – |
| < 4.00 | < 4.00 | – | CCOc1ccccc1C(=O)NNC(=O)c1ccccc1OCC | – | – |
| < 3.56 | 3.58 | < 4.56 | COc1cc(C2C(Cl)C(=O)N2NC(=O)c2ccccc2O)ccc1O (stereo not drawn) | Not reached | – |
| – | – | < 4.82 | O=C(NN1C(=O)C(Cl)C1c1cccc(O)c1)c1ccccc1O (stereo not drawn) | Not reached | pIC50 [5]: 3.65; pIC50 [6]: 4.00; pIC50 [7]: 3.74; pIC50 [8]: 3.63 |
| – | 4.03 | < 4.83 | O=C(NN1C(=O)C(Cl)C1c1ccccc1Cl)c1ccccc1O (stereo not drawn) | Not reached | pIC50 [5]: 3.61; pIC50 [7]: 3.62 |
| 3.54 | 3.78 | < 3.84 | COc1ccc(C2C(Cl)C(=O)N2NC(=O)c2ccccc2O)cc1 (stereo not drawn) | – | – |
| < 3.52 | 3.55 | 4.99 | O=C(NN1C(=O)C(Cl)C1c1ccc(O)cc1)c1ccccc1O (stereo not drawn) | Not reached | – |
| 6.22 | 6.05 | 7.23 | CC1=NN(C(=O)c2ccccc2O)C(=O)/C1=C/c1ccc(O)cc1 | Not reached | – |
| 5.57 | 5.70 | 6.22 | CC1=NN(C(=O)c2ccccc2O)C(=O)/C1=C/c1ccco1 | Not reached | – |
| – | 4.13 | 5.36 | COc1cc(C2C(Cl)C(=O)N2NC(=O)c2ccccc2O)cc(OC)c1OC (stereo not drawn) | Not reached | pIC50 [5]: 4.12; pIC50 [7]: 4.16 |
| – | – | 7.00 | O=C(NNC(=O)c1ccccc1O)c1ccccc1O | – | EC50 (CCRF-CEM [10]): Not reached |
| < 4.00 | < 4.00 | – | COc1cc(C(=O)NNC(=O)c2ccc(Cl)cc2)cc(OC)c1OC | – | – |
| 6.05 | 6.22 | 7.28 | COc1ccc(/C=C2/C(=O)N(C(=O)c3ccccc3O)N=C2C)cc1 | Not reached | – |
| < 4.00 | < 4.00 | – | COc1cc(C(=O)NNC(=O)c2ccc(Cl)c(Cl)c2)cc(OC)c1OC | – | – |
| 3.52 | 3.58 | 5.09 | O=C(NN1C(=O)C(Cl)C1c1ccccc1O)c1ccccc1O (stereo not drawn) | Not reached | – |
| – | – | < 5.00 | O=C(NN1C(=O)C(Cl)C1c1ccc([N+](=O)[O-])cc1)c1ccccc1O (stereo not drawn) | Not reached | pIC50 [5]: 3.77; pIC50 [6]: 4.08; pIC50 [7]: 3.72; pIC50 [8]: 3.81 |
| < 3.59 | < 3.59 | < 4.46 | COc1ccc(/C=C2/C(=O)N(C(=O)c3ccc(Cl)cc3)N=C2C)cc1OC | – | pEC50 (CCRF-CEM [9]): < 4.46 |
| 6.05 | 5.13 | – | CC1=NN(C(=O)c2ccccc2O)C(=O)/C1=C/c1cccc(O)c1 | Not reached | – |
| 6.10 | 6.22 | 7.04 | CC1=NN(C(=O)c2ccccc2O)C(=O)/C1=C/c1ccc([N+](=O)[O-])cc1 | Not reached | – |
| – | 3.97 | < 4.30 | COc1ccc(C2C(Cl)C(=O)N2NC(=O)c2ccccc2O)cc1OC (stereo not drawn) | Not reached | pIC50 [5]: 3.96; pIC50 [7]: 3.90 |
| < 3.62 | < 3.62 | < 4.77 | COc1cc(/C=C2/C(=O)N(C(=O)c3ccc(Cl)cc3)N=C2C)cc(OC)c1OC | – | pEC50 (CCRF-CEM [9]): < 4.77 |
| 3.90 | 3.65 | – | O=C(NN1C(=O)C(Cl)C1c1c(O)ccc2ccccc12)c1ccccc1O (stereo not drawn) | – | – |
| 6.10 | 6.22 | – | COc1cc(/C=C2/C(=O)N(C(=O)c3ccccc3O)N=C2C)ccc1O | Not reached | – |
| – | 3.90 | < 4.13 | O=C(NN1C(=O)C(Cl)C1c1cccc(Cl)c1)c1ccccc1O (stereo not drawn) | Not reached | pIC50 [5]: 3.69; pIC50 [7]: 3.81 |

Source: ChEMBL document CHEMBL1131060, “Salicylhydrazine-containing inhibitors of HIV-1 integrase: implication for a selective chelation in the integrase active site” (J Med Chem, 1998)
